Activity calls are given as the source filed them. The rule behind the calls is not given here.
Key:
Rattus norvegicus [1] = assay: Antihypertensive activity in spontaneous hypertensive rat model assessed as reduction in mean blood pressure at 15 mg/kg, po measured up to 24 hrs; assay type: functional, organism-based
Method in brief: (§1)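 Male SHRs (250 ± 20 g) were randomized, 6 per group. Compound was suspended in 0.5% sodium carboxymethyl cellulose and given orally; vehicle-only negative control. Mean blood pressure was calculated as (SBP − DBP)/3 + DBP from systolic and diastolic readings over the time course. Data are mean ± SD, with p < 0.05 taken as significant.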

[2] = Displacement of 125I-Ang2 from AT1 receptor in SPF Sprague-Dawley rat vascular smooth muscle cell membranes after 150 mins by gamma counting method
Method in brief: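 Primary aortic VSMCs from SPF Sprague-Dawley rats, obtained by explant culture in DMEM/10% FBS and identified by SM α-actin staining; passages 3–6. Whole cells (10^6/well) incubated with 125I-Ang II (diluted to 0.2 nM) and compound at final 10^-12–10^-6 M, 4 °C for 150 min. Washed, lysed in 0.1 M NaOH, γ-counted. IC50 from nonlinear fit of competition curves.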

Rattus norvegicus [3] = assay: Antihypertensive activity in spontaneous hypertensive rat model assessed as reduction in mean blood pressure at 15 mg/kg, po after 12 hrs; assay type: functional, organism-based; method in brief: as §1
Rattus norvegicus [4] = assay: Antihypertensive activity in spontaneous hypertensive rat model assessed as reduction in mean blood pressure at 15 mg/kg, po after 3 hrs; assay type: functional; method in brief: as §1

Structure (SMILES) | IC50 [2] [nM] | Activity (Rattus norvegicus [1]) | Ki [2] [nM] | Activity (Rattus norvegicus [3]) | Activity (Rattus norvegicus [4]) [mmHg]
CCCC1=NC2(CCCC2)C(=O)N1Cc1ccc2c(ccn2-c2ccccc2-c2nnn[nH]2)c1 | 7.04 | Active | 5.07 |  | 
CCCCCCC1=NC2(CCCC2)C(=O)N1Cc1ccc2c(ccn2-c2ccccc2-c2nnn[nH]2)c1 | 6.15 |  | 4.67 |  | 
CCCCCC1=NC2(CCCC2)C(=O)N1Cc1ccc2c(ccn2-c2ccccc2-c2nnn[nH]2)c1 | 5.33 | Active | 3.42 |  | 

The remaining compounds from weak to strong by IC50 [2], led by results:

IC50 [2] [nM] | Structure (SMILES) | Activity (Rattus norvegicus [1]) | Ki [2] [nM] | Activity (Rattus norvegicus [3]) | Activity (Rattus norvegicus [4]) [mmHg]
7.75 | CCCC1=NC2(CCCC2)C(=O)N1Cc1cccc2c1ccn2-c1ccccc1-c1nnn[nH]1 | Active | 5.61 |  | 
6.15 | CCCCCC1=NC2(CCCC2)C(=O)N1Cc1cccc2c1ccn2-c1ccccc1-c1nnn[nH]1 | Active | 4.67 |  | 
3.05 | CCCCC1=NC2(CCCC2)C(=O)N1Cc1cccc2c1ccn2-c1ccccc1-c1nnn[nH]1 |  | 2.21 | Active | 40.57
1.46 | CCCCC1=NC2(CCCC2)C(=O)N1Cc1ccc(-c2ccccc2-c2nnn[nH]2)cc1 [IRBESARTAN] | Active | 1.05 |  | 

Source: ChEMBL document CHEMBL3872205, “Design, synthesis and evaluation of novel potent angiotensin II receptor 1 antagonists” (Eur J Med Chem, 2016)
